Screening data from PubChem BioAssay.
VIM-2 inhibitor = VIM-2 metallo-beta-lactamase inhibitors, primary screen, biochemical, epi-absorbance readout, Pseudomonas aeruginosa enzyme. 0.89% of 290,000 active. inhibition, % at 5.6 µM. purified VIM-2, nitrocefin hydrolysis, epi-absorbance fluorescence;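 active = inhibition above the mean of all tested compounds plus 3 SD, cutoff set per screening run, cut at about 7.5% in these data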;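 note: red hydrolysis product quenches plate fluorescence so inhibitors raise well fluorescence; 0% = enzyme with DMSO and 100% = DMSO without enzyme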
PKA-R1A activ = activators of PKA-R1A holoenzyme, primary screen, biochemical, fluorescence polarization, Cy5-IP20, bovine R1A, mouse PKAc; AID 504707, 2011; 0.083% of 340,000 active; cAMP-dependent protein kinase type I-alpha regulatory subunit (Bos taurus) + …; activation, % at 11.4 µM; PKA-R1A dissociation; scaled: DMSO 0%, 113 µM cGMP 100%;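 active = percent activation above the mean of all tested compounds plus 3 SD, cut at about 19% in these data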;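 note: higher means more PKAc released from R1A so a rise in polarization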
MsrA inhibitor = bovine MsrA enzyme inhibitors, primary screen, biochemical, absorbance, HTS; inhibition, % at 15.5 µM; purified bovine MsrA, absorbance read-out; 0.75% of 360,000 active; AID 651718, 2012; Methionine sulfoxide reductase A (Bos taurus); in the data active = inhibition above about 4.5%;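 note: 0% = vehicle wells with enzyme and 100% = reference inhibitor wells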
MsrA act = bovine MsrA enzyme activators, primary screen, biochemical, absorbance, HTS | purified bovine MsrA, absorbance read-out | activation, % at 10.6 µM | 0.3% of 360,000 active | AID 602163, 2012; in the data active = activation above about 7.5%;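 note: 0% = vehicle and 100% = reference activator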
PKA-R2B act = activators of PKA-R2B holoenzyme, primary screen, biochemical, fluorescence polarization, Cy5-IP20, human; cAMP-dependent protein kinase catalytic subunit beta (Homo sapiens) + cAMP-dependent …; PKA-R2B holoenzyme dissociation; R2B truncated from residue 108, S112A mutant; 0% DMSO only, 100% 113 µM cGMP; activation, % at 11.4 µM; 0.079% of 340,000 active; AID 504700, 2011;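 active = activation above a cutoff set at the mean over all compounds plus 3 SD, cut at about 18% in these data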;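 note: higher means more holoenzyme dissociation and a rise in polarization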
Target sequence (P31323 whole entry, looked up, other chains not shown, the tested form may be a part): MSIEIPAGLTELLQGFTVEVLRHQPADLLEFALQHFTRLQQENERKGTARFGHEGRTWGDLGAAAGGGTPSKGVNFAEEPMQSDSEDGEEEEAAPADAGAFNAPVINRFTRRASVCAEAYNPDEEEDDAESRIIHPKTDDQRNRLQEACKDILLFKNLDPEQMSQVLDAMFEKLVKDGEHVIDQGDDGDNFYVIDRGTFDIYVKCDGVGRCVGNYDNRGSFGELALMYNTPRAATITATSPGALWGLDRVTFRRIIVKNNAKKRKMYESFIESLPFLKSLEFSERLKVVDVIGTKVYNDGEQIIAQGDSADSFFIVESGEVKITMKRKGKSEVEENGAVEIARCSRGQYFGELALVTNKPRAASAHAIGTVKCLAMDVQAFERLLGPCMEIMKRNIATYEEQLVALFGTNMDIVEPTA
IMP-1 inh-1 = IMP-1 metallo-beta-lactamase inhibitors, primary screen, biochemical, epi-absorbance readout, Pseudomonas aeruginosa enzyme. metallo-beta-lactamase IMP-1 (Pseudomonas aeruginosa). purified IMP-1, nitrocefin hydrolysis, epi-absorbance fluorescence. inhibition, % at 5.6 µM. 0.45% of 290,000 active;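 active = inhibition above the mean plus 3 SD of all compounds in the same screening run, cut at about 4.5% in these data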;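 note: 0% = IMP-1 with DMSO and 100% = DMSO wells lacking enzyme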
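system = purified recombinant IMP-1 beta-lactamase | amount = 0.2 nM IMP-1, as dispensed | medium = HEPES buffer pH 7.1 with ZnSO4 and Brij 35 | times = 25 °C, 15 min preincubation, 25 min reaction | detection = plate fluorescence quenching by hydrolysis product, ex 480/em 530 nm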
IMP-1 inh-2 = IMP-1 metallo-beta-lactamase inhibitors, confirmation, selectivity assay for selective VIM-2 inhibitor project, biochemical, epi-absorbance readout, triplicate; inhibition, % at 5.6 µM; 1,300 tested, under 10 active; purified IMP-1, nitrocefin hydrolysis, epi-absorbance fluorescence; shares compounds with VIM-2 inhibitor; call rule not given here;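 note: 0% = enzyme with vehicle and 100% = vehicle without enzyme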
VIM-2 FRET ctr = VIM-2 inhibitors in FRET format, confirmation, artefact control for selective VIM-2 inhibitor project, biochemical, epi-absorbance artifact exclusion. shares compounds with VIM-2 inhibitor. purified VIM-2, CCF2 FRET substrate hydrolysis. AID 1857, 2009. 23% of 1,300 active. inhibition, % at 5.6 µM;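 active = inhibition above the mean of all tested compounds plus 3 SD, cut at about 19% in these data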;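 note: 0% = VIM-2 plus DMSO and 100% = no enzyme wells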
TEM-1 counter = TEM-1 serine beta-lactamase inhibitors, counter-screen for VIM-2 inhibitor project, biochemical, epi-absorbance, HTS. shares compounds with VIM-2 inhibitor. Purified TEM-1, nitrocefin hydrolysis, epi-absorbance fluorescence. inhibition, % at 5.6 µM. 3% of 1,300 active. AID 1866, 2009;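 active = inhibition above that campaign's mean inhibition plus 3 SD, cut at about 0.46% in these data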;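 note: 0% = TEM-1 with DMSO and 100% = TEM-1 with 100 µM potassium clavulanate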
Target sequence (P62593 whole entry, looked up): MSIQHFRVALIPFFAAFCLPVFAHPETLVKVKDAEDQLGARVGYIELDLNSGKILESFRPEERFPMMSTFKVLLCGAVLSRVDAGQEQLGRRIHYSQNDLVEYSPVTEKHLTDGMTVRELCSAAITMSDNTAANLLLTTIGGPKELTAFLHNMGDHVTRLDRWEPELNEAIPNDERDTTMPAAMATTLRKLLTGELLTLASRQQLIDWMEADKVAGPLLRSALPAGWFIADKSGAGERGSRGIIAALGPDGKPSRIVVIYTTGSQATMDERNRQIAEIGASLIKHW
VIM-2 inh conf = VIM-2 metallo-beta-lactamase inhibitors, confirmation, biochemical, epi-absorbance, hits shared with IMP-1 screen; 96% of 1,300 active; inhibition, % at 5.6 µM; shares compounds with VIM-2 inhibitor; purified VIM-2, nitrocefin hydrolysis;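 active = inhibition of the VIM-2 beta-lactamase enzyme above about 11% from the earlier first-round screen, limit read from the data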;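 note: 0% = VIM-2 with DMSO and 100% = buffer wells without enzyme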
The depositor's hits bear a star; nt = no result given. Only some compounds are listed: those with a hit (about 2.1% of all), similar ones and a draw of the others.

SMILES	VIM-2 inhibitor	PKA-R1A activ	MsrA inhibitor	MsrA act	PKA-R2B act	IMP-1 inh-1	IMP-1 inh-2	VIM-2 FRET ctr	TEM-1 counter	VIM-2 inh conf
Cc1ccc(OCCOC(=O)c2sc(=S)n(C)c2C)cc1	-4.1	-2.4	-1.1	-4.1	2.9	-2.5	nt	nt	nt	nt
O=Cc1ccc(-c2cccc([N+](=O)[O-])c2)o1	1.1	-7.6	1.9	-6.2	-6.8	-1.1	nt	nt	nt	nt
O=c1c2cccc3c2c(nn1CN1CCOCC1)-c1ccccc1-3	25.6*	7.5	nt	0.8	5.3	-2.1	-4.8	-1.2	-9.8	33.5*
COc1ccc(-c2n[nH]c(=S)n2-c2ccc3c(c2)OCCO3)cc1OC	17.8*	-9.7	1.0	0.6	2.1	-1.4	-3.3	50.5*	-6.2	31.1*
Cc1c(C)c2ccc(OC(C)C(=O)NCCCn3ccnc3)c(C)c2oc1=O (stereo unspecified)	44.6*	6.9	0.2	-3.3	3.3	0.0	-2.4	-4.2	-10.9	53.7*
Cn1ccnc1SCC(=O)Nc1ccc2nc(SCC(=O)NC3CC3)sc2c1	12.7*	nt	nt	nt	nt	-1.6	-3.2	36.1*	-5.5	25.1*
O=Cc1cn(CC(=O)N2CCCc3ccccc32)c2ccccc12	-2.4	-0.6	0.3	0.4	-5.3	-2.6	nt	nt	nt	nt
O=c1cc(-c2ccccc2)oc2cc(O)ccc12	nt	-5.6	2.8	-2.0	-15.3	nt	nt	nt	nt	nt
COc1ccc(CNS(=O)(=O)c2cc(Br)ccc2Br)c(OC)c1	nt	nt	-0.1	nt	nt	nt	nt	nt	nt	nt
C[C@H]1[C@H](c2ccccc2)Oc2cc(Br)ccc2S(=O)(=O)N1Cc1ccc(Cl)cc1	nt	nt	0.7	nt	nt	nt	nt	nt	nt	nt
CCOc1ccc(Nc2nc(N3CCOCC3)nc(N3CCOCC3)n2)cc1	-3.0	2.5	-0.3	-6.3	1.2	-5.3	nt	nt	nt	nt
O=C(Nc1ccccc1C(=O)Nc1ccncc1)c1cccc([N+](=O)[O-])c1	13.5*	7.0	-0.9	-1.8	-6.9	-1.5	-3.1	-10.5	-5.0	25.4*
CN1CCN(c2ccc(NC(=O)N3CCc4ccccc43)cc2)CC1	28.0*	-4.3	-1.5	-6.5	-15.1	-2.9	-4.2	-1.4	-5.3	39.9*
Cc1cc(C)n2cc(CSc3nnc(-c4ccccc4)o3)nc2n1	16.1*	9.6	0.3	-11.5	2.5	1.4	-2.9	30.2*	-3.3	20.8*
Cc1nn2c(-c3ccc(S(=O)(=O)N4CCN(CCO)CC4)o3)nnc2c2ccccc12	25.8*	-9.1	0.7	-0.1	-7.9	-0.3	-2.0	7.6	-2.8	34.7*
CCc1c(-c2ccc(OC)cc2)ncn1CCc1ccccc1OC	nt	nt	0.3	nt	nt	nt	nt	nt	nt	nt
CCOC(=O)c1sc(-c2cccc(C(F)(F)F)c2)nc1O	-1.6	-2.2	0.3	-1.7	-1.7	2.0	nt	nt	nt	nt
c1ccc(N2CCN(c3nc(-c4ccccn4)nc4ccccc34)CC2)cc1	42.0*	-5.2	4.1	-9.4	-12.7	-4.8	-4.4	-46.6	-5.1	63.6*
CCCCCC(=O)Nc1nc(C)c(-c2csc(Nc3ccc(Cl)cc3)n2)s1	-3.2	-12.4	0.0	-2.0	-5.5	-1.5	nt	nt	nt	nt
O=C(C(=O)N1CCC(CNS(=O)(=O)c2cccc3ccccc23)CC1)c1cccs1	nt	nt	-0.5	nt	nt	nt	nt	nt	nt	nt
Cc1cc(OCC(=O)N2CCC[C@@H]2C(=O)O)c2c(C)c(C)c(=O)oc2c1	26.9*	1.2	0.9	-0.6	-2.7	-2.8	-2.9	50.7*	-5.2	32.6*
Cc1cc(-c2ccccc2)nc(N/N=C/c2ccc(O)cc2)n1	nt	-1.8	3.2	-0.6	3.7	nt	nt	nt	nt	nt
Cc1ccc(OCC(=O)N2CCOCC2)cc1C	-1.0	-2.5	0.2	-9.8	-4.4	-1.5	nt	nt	nt	nt
COc1cc(OC)c(-c2nn3c(-c4ccco4)nnc3s2)cc1OC	35.8*	0.2	1.7	-0.8	2.6	4.0	-2.4	-4.9	-3.8	42.1*
S=c1[nH]nc(COc2ccc3c(c2)OCO3)n1-c1ccccc1	-2.7	-0.1	-1.1	2.9	0.6	-3.3	nt	nt	nt	nt
SMILES	VIM-2 inhibitor	PKA-R1A activ	MsrA inhibitor	MsrA act	PKA-R2B act	IMP-1 inh-1	IMP-1 inh-2	VIM-2 FRET ctr	TEM-1 counter	VIM-2 inh conf
CNC(=S)N/N=C(\C)c1ccc(-n2ccnc2)cc1	23.4*	2.7	-0.3	-1.4	-5.2	1.3	-3.8	-15.2	-7.3	43.0*
Cc1cc(C)n2cc(CSCc3ccccc3)nc2n1	1.9	-1.4	-0.9	-4.1	4.0	-2.6	nt	nt	nt	nt
C[C@H]1CN([C@@H](C)CO)S(=O)(=O)c2ccc(C#Cc3cccnc3)cc2O[C@@H]1CN(C)C(=O)Nc1ccc2c(c1)OCO2	nt	-3.5	-1.5	-1.4	-0.6	nt	nt	nt	nt	nt
N#CCSc1nc2cc(C(=O)N3CCC(C(N)=O)CC3)ccc2c2nc3ccccc3n12	24.3*	0.8	nt	-1.7	-9.8	-1.2	-2.3	1.2	-3.7	40.0*
C[C@@H]1CN([C@H](C)CO)C(=O)CCCn2nncc2CO[C@H]1CN(C)S(=O)(=O)c1ccccc1	nt	0.8	0.7	-4.6	-2.0	nt	nt	nt	nt	nt
CCCN(CC(=O)Nc1ccccc1OC)C(=O)CNC(=O)c1ccc(C)s1	nt	0.0	-0.1	-4.9	-5.7	nt	nt	nt	nt	nt
O=C1Nc2cc(C(=O)NCCCN3CCCC3)ccc2S/C1=C\c1ccccc1	13.8*	-5.8	0.5	-3.3	-13.4	-0.2	-2.0	32.1*	-6.2	23.2*
COc1cccc(N2CC(C(=O)Nc3nnc(SCC(=O)Nc4ccc(NC(C)=O)cc4)s3)CC2=O)c1 (stereo unspecified)	-3.0	2.4	-0.5	-4.1	-4.4	-1.1	nt	nt	nt	nt
COc1ccc2nc(C)cc(Nc3ccc(N4CCN(C)CC4)cc3)c2c1	90.0*	1.1	3.6	-4.2	-10.7	-1.8	-3.3	-4.6	-5.5	90.7*
